Assay [1] deals with T1, Diacylglycerol lipase-alpha (Homo sapiens, UniProt Q9Y4D2).
T1 sequence (Q9Y4D2 whole entry): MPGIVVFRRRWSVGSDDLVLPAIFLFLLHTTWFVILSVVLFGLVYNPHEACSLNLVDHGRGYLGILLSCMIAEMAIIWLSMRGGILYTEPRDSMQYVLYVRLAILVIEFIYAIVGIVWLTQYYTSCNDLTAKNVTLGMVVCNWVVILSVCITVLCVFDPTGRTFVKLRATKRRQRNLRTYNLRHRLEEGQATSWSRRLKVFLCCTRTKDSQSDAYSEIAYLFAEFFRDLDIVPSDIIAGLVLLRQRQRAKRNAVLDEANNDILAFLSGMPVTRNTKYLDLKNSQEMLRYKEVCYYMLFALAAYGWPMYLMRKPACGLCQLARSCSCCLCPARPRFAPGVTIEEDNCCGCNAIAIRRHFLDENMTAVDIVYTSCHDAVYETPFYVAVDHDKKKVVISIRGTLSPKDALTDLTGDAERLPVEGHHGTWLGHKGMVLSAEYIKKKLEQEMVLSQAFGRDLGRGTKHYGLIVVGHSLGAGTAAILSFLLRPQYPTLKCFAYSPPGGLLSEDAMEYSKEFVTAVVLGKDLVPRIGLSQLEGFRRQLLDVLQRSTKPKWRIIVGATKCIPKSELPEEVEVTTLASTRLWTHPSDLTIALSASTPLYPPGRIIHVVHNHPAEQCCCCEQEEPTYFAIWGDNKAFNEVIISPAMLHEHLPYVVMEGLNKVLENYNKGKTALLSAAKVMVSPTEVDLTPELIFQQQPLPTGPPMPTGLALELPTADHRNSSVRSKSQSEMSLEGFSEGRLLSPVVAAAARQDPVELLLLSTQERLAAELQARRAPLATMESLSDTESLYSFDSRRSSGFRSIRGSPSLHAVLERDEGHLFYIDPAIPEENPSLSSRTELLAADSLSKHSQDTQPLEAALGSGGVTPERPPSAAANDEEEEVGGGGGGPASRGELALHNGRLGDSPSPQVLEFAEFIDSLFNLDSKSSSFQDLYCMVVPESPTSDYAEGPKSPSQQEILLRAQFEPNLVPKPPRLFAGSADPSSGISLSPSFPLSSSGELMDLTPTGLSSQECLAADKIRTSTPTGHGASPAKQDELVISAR
Description: Inhibition of full length recombinant human DAGLalpha expressed in HEK293T cell membranes using PNP butyrate as substrate by colorimetric assay. Also on record: species or system HEK-293T. In outline: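 Membranes from HEK293T cells transiently transfected with human DAGLα (PEI transfection, harvested at 72 h), used at 0.05 µg/µL final protein in 50 mM HEPES pH 7.2. Activity was read colorimetrically from para-nitrophenylbutyrate hydrolysis. n = 4, mean ± SEM.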

Assay [2] concerns the target T2, Monoacylglycerol lipase ABHD6 (Homo sapiens, UniProt Q9BV23).
T2 sequence (Q9BV23 whole entry): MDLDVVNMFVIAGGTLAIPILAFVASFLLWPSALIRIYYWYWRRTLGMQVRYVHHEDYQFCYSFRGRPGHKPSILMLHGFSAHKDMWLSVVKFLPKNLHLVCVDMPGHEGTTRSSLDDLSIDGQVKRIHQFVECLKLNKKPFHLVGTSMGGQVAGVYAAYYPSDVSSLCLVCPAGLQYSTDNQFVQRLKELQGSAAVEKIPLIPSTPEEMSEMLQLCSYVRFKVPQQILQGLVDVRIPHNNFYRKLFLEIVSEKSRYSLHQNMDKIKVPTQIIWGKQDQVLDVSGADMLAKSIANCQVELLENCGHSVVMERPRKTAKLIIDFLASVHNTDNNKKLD
Description: Inhibition of human ABHD6 using 2-AG as natural substrate by fluorescence based assay. The method, boiled down:
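Coupled fluorescence assay: 2-AG hydrolysis detected via glycerol kinase, glycerol-3-phosphate oxidase and HRP (0.2 U/mL each), 0.125 mM ATP and 10 µM Amplifu Red. Conditions: 25 µM 2-AG, 0.5% acetonitrile, 5% DMSO, ABHD6 membrane protein 40 µg/mL final. n = 4.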

Assay [3] is filed under the species Mus musculus. Description: Selectivity ratio of IC50 for ABHD6 in mouse brain membrane proteome to IC50 for DAGLalpha in mouse brain membrane proteome. It is filed as cell membranes. The method, boiled down:
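Ratio of DAGLα and ABHD6 […] values, both from competitive gel ABPP in mouse brain membrane proteome. Inhibitor was preincubated 30 min at r.t., then MB064 (250 nM final) was added for 20 min. Band intensities were normalized to vehicle and fitted with a variable-slope curve. n = 3.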

Assay [4] concerns the target T3, Diacylglycerol lipase-alpha (Mus musculus) (UniProt Q6WQJ1).
T3 sequence (whole entry): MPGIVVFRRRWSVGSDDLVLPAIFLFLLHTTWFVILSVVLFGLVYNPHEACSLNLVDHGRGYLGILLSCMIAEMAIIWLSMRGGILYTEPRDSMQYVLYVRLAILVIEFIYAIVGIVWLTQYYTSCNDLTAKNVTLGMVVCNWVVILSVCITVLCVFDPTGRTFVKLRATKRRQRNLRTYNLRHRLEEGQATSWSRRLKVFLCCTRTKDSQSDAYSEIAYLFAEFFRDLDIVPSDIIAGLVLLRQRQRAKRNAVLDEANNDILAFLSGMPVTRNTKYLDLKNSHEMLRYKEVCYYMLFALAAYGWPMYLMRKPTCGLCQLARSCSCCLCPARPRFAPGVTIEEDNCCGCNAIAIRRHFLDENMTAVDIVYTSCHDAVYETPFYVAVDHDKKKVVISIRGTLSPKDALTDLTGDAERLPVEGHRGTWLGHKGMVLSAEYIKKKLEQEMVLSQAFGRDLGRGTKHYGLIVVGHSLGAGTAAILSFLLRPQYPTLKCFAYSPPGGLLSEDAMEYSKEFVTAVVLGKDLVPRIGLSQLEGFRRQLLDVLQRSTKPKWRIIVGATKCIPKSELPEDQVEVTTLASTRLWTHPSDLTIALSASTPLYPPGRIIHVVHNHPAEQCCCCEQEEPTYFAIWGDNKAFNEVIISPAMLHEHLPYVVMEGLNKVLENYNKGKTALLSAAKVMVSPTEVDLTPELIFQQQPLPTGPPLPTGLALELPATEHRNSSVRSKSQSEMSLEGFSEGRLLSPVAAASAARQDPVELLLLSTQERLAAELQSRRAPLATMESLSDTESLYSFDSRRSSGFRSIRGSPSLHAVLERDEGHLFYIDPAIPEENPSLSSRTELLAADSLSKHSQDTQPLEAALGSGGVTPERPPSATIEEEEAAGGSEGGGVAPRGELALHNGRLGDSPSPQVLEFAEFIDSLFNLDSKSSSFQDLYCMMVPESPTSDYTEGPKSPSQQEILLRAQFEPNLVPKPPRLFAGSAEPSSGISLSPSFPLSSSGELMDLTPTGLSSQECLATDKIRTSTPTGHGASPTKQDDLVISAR
In words: (§1) Inhibition of MB064 probe binding to DAGLalpha in mouse brain membrane proteome preincubated for 30 mins followed by MB064 probe addition measured after 20 mins by gel-based competitive activity based protein profiling assay. The format is cell membranes. In outline: (§2)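 Mouse brain membrane proteome (2 mg/mL) preincubated with inhibitor or DMSO vehicle for 30 min at r.t., then labelled with MB064 at 250 nM final for 20 min at r.t. and quenched in Laemmli buffer. Fluorescent bands were quantified against vehicle set to 100%, and IC50 was taken from a variable-slope log(inhibitor) vs normalized response fit. n = 3.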

Assay [5] has as its target T4, Diacylglycerol lipase-alpha (Mus musculus, UniProt Q6WQJ1).
T4 sequence (Q6WQJ1 whole entry): T3 sequence (whole entry)
Described as §1. It is filed as cell membranes. In outline:
as §2

The target in assay [6] is T5, Monoacylglycerol lipase ABHD6 (Mus musculus, UniProt Q8R2Y0).
T5 sequence (Q8R2Y0 whole entry): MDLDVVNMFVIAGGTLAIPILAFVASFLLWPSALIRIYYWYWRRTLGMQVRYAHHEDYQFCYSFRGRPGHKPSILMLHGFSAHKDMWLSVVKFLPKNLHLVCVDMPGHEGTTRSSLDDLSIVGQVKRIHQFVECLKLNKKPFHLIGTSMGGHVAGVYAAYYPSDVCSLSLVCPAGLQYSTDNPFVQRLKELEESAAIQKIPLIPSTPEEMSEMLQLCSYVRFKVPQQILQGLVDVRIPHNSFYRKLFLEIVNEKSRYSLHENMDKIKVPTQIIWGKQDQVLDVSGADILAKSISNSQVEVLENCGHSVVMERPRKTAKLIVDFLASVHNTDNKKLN
Description: Inhibition of MB064 probe binding to ABHD6 in mouse brain membrane proteome preincubated for 30 mins followed by MB064 probe addition measured after 20 mins by gel-based competitive activity based protein profiling assay. It is filed as cell membranes. The method, boiled down:
as §2

With `COc1cccc(CC2CCCCN2C(=O)n2ncc(C(O)(c3ccc(F)cc3)c3ccc(F)cc3)n2)c1` (stereo not given), the half-maximal inhibitory concentration (IC50) (commonly the concentration needed to halve the response being measured) in assay [1] is 3.16 nM; in assay [2] it was 158 nM.
On to `CO[C@@H]1CC[C@H](Cc2ccccc2)N(C(=O)n2ncc(C(O)(c3ccc(F)cc3)c3ccc(F)cc3)n2)C1`, for which the IC50 in assay [1] was 0.794 nM; in assay [5], 2 nM; in assay [2], 50.1 nM; in assay [6], 50.1 nM. Also, the Ratio IC50 in assay [3] is 25. In addition, the inhibition result in assay [4] was “Dose-dependent effect”.
For `O=C(N1CCCCC1Cc1ccccc1)n1ncc(C(O)(c2ccc(F)cc2)c2ccc(F)cc2)n1` (stereo not given), the IC50 is 1 nM in assay [1] and 25.1 nM in assay [2].
Turning to `O=C(N1C[C@@H](O)CC[C@@H]1Cc1ccccc1)n1ncc(C(O)(c2ccc(F)cc2)c2ccc(F)cc2)n1`, the IC50 in assay [1] was 6310 nM; in assay [2], 200 nM.
With `O=C(N1CCCCC1COc1ccccc1)n1ncc(C(O)(c2ccc(F)cc2)c2ccc(F)cc2)n1` (stereo not given), the half-maximal inhibitory concentration (IC50) in assay [1] is 5.01 nM; in assay [2], 200 nM.
For `O=C(N1CCCC[C@@H]1Cc1ccccc1)n1ncc(C(O)(c2ccc(F)cc2)c2ccc(F)cc2)n1`, the half-inhibitory concentration (IC50) in assay [1] is 0.794 nM.
On to `CCC1CCCCN1C(=O)n1ncc(-c2ccc(-c3ccccc3)cc2)n1` (stereo not given), for which the IC50 in assay [1] is 3980 nM.
As for `O=C(N1CCCCC1COc1ccc(F)cc1)n1ncc(C(O)(c2ccccc2)c2ccccc2)n1` (stereo not given), the IC50 in assay [1] was 6.31 nM; in assay [2], 251 nM.
Regarding `O=C(N1CCCCC1Cc1ccccc1)n1ncc(C2(O)CCCCC2)n1` (stereo not given), the concentration for half-maximal inhibition (IC50) was 1580 nM in assay [1] and 3160 nM in assay [2].
For `O=C(N1C[C@H](O)CC[C@@H]1Cc1ccccc1)n1ncc(C(O)(c2ccc(F)cc2)c2ccc(F)cc2)n1`, the IC50 in assay [1] is 20 nM; in assay [2], 158 nM.
For `O=C(N1C[C@@H](OCC2CC2)CC[C@@H]1Cc1ccccc1)n1ncc(C(O)(c2ccc(F)cc2)c2ccc(F)cc2)n1`, the IC50 in assay [1] was 20 nM; in assay [5], 79.4 nM; in assay [2] it was 2510 nM; in assay [6], greater than 10000 nM. Further, the Ratio IC50 in assay [3] turned out to be 145. Moreover, in assay [4], the inhibition result is “Dose-dependent effect”.
Turning to `O=C(N1C[C@@H](O)C=C[C@@H]1Cc1ccccc1)n1ncc(C(O)(c2ccc(F)cc2)c2ccc(F)cc2)n1`, the values for the IC50 in assay [1] and in assay [2] were 20 nM and 251 nM, respectively.
For the compound `CC(O)(c1ccccc1)c1cnn(C(=O)N2CCCCC2Cc2ccccc2)n1` (stereo not given), the IC50 is 398 nM in assay [1] and 3160 nM in assay [2].
Take `CO[C@H]1CC[C@H](Cc2ccccc2)N(C(=O)n2ncc(C(O)(c3ccc(F)cc3)c3ccc(F)cc3)n2)C1`: the IC50 in assay [1] was 7.94 nM; in assay [5] it was 79.4 nM; in assay [2], 126 nM; in assay [6] it was 398 nM. Besides, the Ratio IC50 in assay [3] was found to be 5. Further, the inhibition entry in assay [4] is “Dose-dependent effect”.
As for `COc1ccc(CC2CCCCN2C(=O)n2ncc(C(O)(c3ccc(F)cc3)c3ccc(F)cc3)n2)cc1` (stereo not given), the IC50 is 5.01 nM in assay [1] and 251 nM in assay [2].
As to `O=C(N1C[C@H](O)C=C[C@@H]1Cc1ccccc1)n1ncc(C(O)(c2ccc(F)cc2)c2ccc(F)cc2)n1`, the IC50 is 12.6 nM in assay [1] and 39.8 nM in assay [2].
Take `COC(c1ccc(F)cc1)(c1ccc(F)cc1)c1cnn(C(=O)N2CCCCC2Cc2ccccc2)n1` (stereo not given): the IC50 in assay [1] was 12.6 nM; in assay [2], greater than 10000 nM.
For the compound `O=C(N1CCCCC1COc1ccc(F)cc1)n1ncc(C(O)(c2ccc(F)cc2)c2ccc(F)cc2)n1` (stereo not given), the IC50 in assay [1] is 5.01 nM; in assay [2] it was 200 nM.
For the compound `O=C(N1C[C@H](OCC2CC2)CC[C@@H]1Cc1ccccc1)n1ncc(C(O)(c2ccc(F)cc2)c2ccc(F)cc2)n1`, the IC50 was 0.631 nM in assay [1], 2 nM in assay [5], 39.8 nM in assay [2] and 316 nM in assay [6]. Further, the Ratio IC50 in assay [3] amounted to 160. Besides, the inhibition entry in assay [4] is “Dose-dependent effect”.
On to `O=C(N1CCCCC1COc1ccccc1)n1ncc(C(O)(c2ccccc2)c2ccccc2)n1` (stereo not given), for which the half-inhibitory concentration (IC50) in assay [1] was 7.94 nM; in assay [2], 158 nM.
Turning to `CC(C)(O)c1cnn(C(=O)N2CCCCC2Cc2ccccc2)n1` (stereo not given), the values for the IC50 in assay [1] and in assay [2] were 5010 nM and greater than 10000 nM, respectively.
With `O=C(N1CCCCC1Cc1ccccc1)n1ncc(C(O)(c2ccccn2)c2ccccn2)n1` (stereo not given), the results for the IC50 in assay [1] and in assay [2] were 158 nM and 3160 nM, respectively.
As for `O=C(N1CCCCC1Cc1ccccc1)n1ncc(C(O)(C2CCCCC2)C2CCCCC2)n1` (stereo not given), the results for the IC50 in assay [1] and in assay [2] were 100 nM and 7940 nM, respectively.

Source of the values: ChEMBL document CHEMBL3877306, “Triazole Ureas Act as Diacylglycerol Lipase Inhibitors and Prevent Fasting-Induced Refeeding” (J Med Chem, 2017).
